From ChEMBL document CHEMBL3120159, “Discovery of 2-pyridone derivatives as potent HIV-1 NNRTIs using molecular hybridization based on crystallographic overlays” (Bioorg Med Chem, 2014)

Key:
[1] = Cytotoxicity against human MT4 cells after 5 days by MTT assay; type: cell-based
How it was run: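 Exponentially growing MT-4 cells resuspended at 6 × 10⁵ cells/mL and exposed to serial five-fold compound dilutions in triplicate, mock-infected alongside infected wells. Viability read by MTT assay at day 5. CC₅₀ = concentration reducing mock-infected cell viability by 50%.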

[2] = tested on: Human immunodeficiency virus 1; test: Antiviral activity against HIV1 RES056 harboring reverse transcriptase K103N/Y181C double mutant infected in human MT4 cells assessed as protection against virus-induced cytopathic effect after 5 days by MTT assay; type: functional, organism-based; settings: Human immunodeficiency virus 1, RES056, MT4, 120 h
How it was run: (§1)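 MT-4 cells, growing exponentially, were spun and resuspended at 6 × 10⁵ cells/mL. They were infected at the start together with compound, given as serial five-fold dilutions in triplicate wells, with mock-infected wells run in parallel. Viability was read by MTT after 5 days. EC₅₀ is the concentration giving 50% protection against viral cytopathic effect.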

[3] = Selectivity index, ratio of CC50 for human MT4 cells to EC50 for HIV1 RES056; type: toxicity, cell-based; settings: read-out: Ratio CC50/EC50
How it was run: (§2)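 Selectivity index is CC₅₀/EC₅₀. Both values come from the same MTT assay in MT-4 cells: mock-infected and virus-infected (100-300 CCID₅₀) wells were run in parallel and read at day 5.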

[4] = tested on: Human immunodeficiency virus 2; test: Antiviral activity against HIV2 ROD infected in human MT4 cells assessed as protection against virus-induced cytopathic effect after 5 days by MTT assay; type: functional, organism-based; settings: Human immunodeficiency virus 2, ISOLATE ROD, MT4, 120 h
How it was run: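 MT-4 cells resuspended at 6 × 10⁵ cells/mL after centrifugation at 200 g for 5 min. HIV-2 (ROD) added at 100-300 CCID₅₀. Test compound given as serial five-fold dilutions, triplicate wells. Viability of infected cells measured spectrophotometrically by MTT after 5 days. EC₅₀ = concentration giving 50% protection against viral cytopathic effect.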

[5] = Selectivity index, ratio of CC50 for human MT4 cells to EC50 for HIV1 3B; type: toxicity, cell-based; settings: read-out: Ratio CC50/EC50; how it was run: as §2
[6] = Selectivity index, ratio of CC50 for human MT4 cells to EC50 for HIV2 ROD; type: toxicity, cell-based; settings: read-out: Ratio CC50/EC50; how it was run: as §2
[7] = tested on: Human immunodeficiency virus 1; test: Antiviral activity against HIV1 3B harboring wild type reverse transcriptase infected in human MT4 cells assessed as protection against virus-induced cytopathic effect after 5 days by MTT assay; type: functional, organism-based; settings: Human immunodeficiency virus 1, 3B, MT4, 120 h; how it was run: as §1
[8] = molecular target: Human immunodeficiency virus type 1 reverse transcriptase (Human immunodeficiency virus 1, UniProt Q72547); test: Inhibition of HIV1 reverse transcriptase assessed as inhibition of biotinylated dUTP incorporation after 1 hr by ELISA
How it was run: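 Recombinant HIV-1 RT kit (colorimetric ELISA). Poly(A)·oligo(dT)₁₅ template/primer with DIG-dUTP, biotin-dUTP and dTTP, ±inhibitor, 1 h at 37 °C. Product captured on streptavidin plate (1 h, 37 °C), then anti-DIG-POD (1 h, 37 °C), ABTS developed at 25 °C, A405 read. IC₅₀ = concentration inhibiting biotin-dUTP incorporation by 50%.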

[9] = tested on: Human immunodeficiency virus 1; test: Antiviral activity against HIV1 harboring reverse transcriptase K101N mutant infected in human MT4 cells; type: functional, organism-based; settings: Human immunodeficiency virus 1, MT4

SMILES	CC50 at 120 h [1] [µM]	EC50 [2] [µM]	selectivity ratio [3]	EC50 [4] [µM]	selectivity ratio [5]	selectivity ratio [6]	EC50 [7] [µM]	IC50 [8] [µM]	EC50 [9] [µM]
Cc1cc(C#N)cc(C)c1Oc1cc(Nc2ccc(C#N)cc2)[nH]c(=O)c1Cl	> 319	> 319	1	> 319	> 44	1	7.2		
Cc1cc(C#N)cc(C)c1Oc1cc(Nc2ccc(C#N)cc2)[nH]c(=O)c1	25	> 25	< 1	> 25	166	< 1	0.15	5.2	
Cc1cccc(C)c1Oc1cc(Nc2ccc(C#N)cc2)[nH]c(=O)c1	36	> 36	< 1	> 36	26	< 1	1.4		
Cc1cc(C)cc(Oc2cc(Nc3ccc(C#N)cc3)[nH]c(=O)c2)c1	46			> 46	< 1	< 1	> 46		
Cc1cc(C)c(Oc2cc(Nc3ccc(C#N)cc3)[nH]c(=O)c2I)c(C)c1	34	> 34	< 1	> 34	6	< 1	5.6		
Cc1cc(C)c(Oc2cc(Nc3ccc(C#N)cc3)[nH]c(=O)c2Br)c(C)c1	> 294	> 294	1	> 294	> 9	1	32		
Cc1cc(C)c(Oc2cc(Nc3ccc(C#N)cc3)[nH]c(=O)c2Cl)c(C)c1	> 329	> 329	1	> 329	> 35	1	9.3		
Cc1cc(C#N)cc(C)c1Oc1cc(Nc2ccc(C#N)cc2)[nH]c(=O)c1I	> 259	> 259	1	> 259	> 89	1	2.9		
Cc1cc(C#N)cc(C)c1Oc1cc(Nc2ccc(C#N)cc2)[nH]c(=O)c1Br	> 287	> 287	1	> 287	> 244	1	1.2		
Cc1cccc(C)c1Oc1cc(Nc2ccc(C#N)cc2)[nH]c(=O)c1I	28	> 28	< 1	> 28	16	< 1	1.7		
Cc1cccc(C)c1Oc1cc(Nc2ccc(C#N)cc2)[nH]c(=O)c1Br	63	> 63	< 1	> 63	17	< 1	3.6		
Cc1cccc(C)c1Oc1cc(Nc2ccc(C#N)cc2)[nH]c(=O)c1Cl	29	> 29	< 1	> 29	12	< 1	2.4		
Cc1cc(C)cc(Oc2cc(Nc3ccc(C#N)cc3)[nH]c(=O)c2I)c1	24			> 24	< 1	< 1	> 24		
Cc1cc(C)cc(Oc2cc(Nc3ccc(C#N)cc3)[nH]c(=O)c2Br)c1	19			> 19	< 1	< 1	> 19		
Cc1cc(C)cc(Oc2cc(Nc3ccc(C#N)cc3)[nH]c(=O)c2Cl)c1	21			> 21	< 1	< 1	> 21		
COc1cc(Oc2c(C)cc(C)cc2C)cc(Nc2ccc([N+](=O)[O-])cc2)n1	7.2			> 7.2	< 1	< 1	> 7.2		
COc1cc(Oc2c(C)cc(C)cc2C)cc(Nc2ccc(C)cc2)n1	35			> 35	< 1	< 1	> 35		
COc1cc(Oc2c(C)cc(C)cc2C)cc(Nc2ccc(C#N)cc2)n1	29	> 29	< 1	> 29	35	< 1	0.84		
COc1cc(Oc2c(C)cc(C#N)cc2C)cc(Nc2ccc(C#N)cc2)n1	> 147	> 147	1	> 147	≥ 211	≤ 1	0.7		
COc1cc(Oc2c(C)cccc2C)cc(Nc2ccc(C#N)cc2)n1	8.5			> 8.8	< 1	< 1	> 8.5		
COc1cc(Oc2cc(C)cc(C)c2)cc(Nc2ccc(C#N)cc2)n1	20			> 20	< 1	< 1	> 20		
Cc1cc(C)c(Oc2cc(Nc3ccc([N+](=O)[O-])cc3)[nH]c(=O)c2)c(C)c1	26	> 26	< 1	> 26	19	< 1	1.4		
Cc1ccc(Nc2cc(Oc3c(C)cc(C)cc3C)cc(=O)[nH]2)cc1	37	> 37	< 1	> 37	26	< 1	1.4		
CC(C)Nc1cccnc1N1CCN(C(=O)c2cc3cc(NS(C)(=O)=O)ccc3[nH]2)CC1 [DELAVIRDINE]	> 36	> 36			> 40		0.91		
Cc1ccnc2c1NC(=O)c1cccnc1N2C1CC1 [NEVIRAPINE]	> 15								
Cc1cc(/C=C/C#N)cc(C)c1Nc1ccnc(Nc2ccc(C#N)cc2)n1 [RILPIVIRINE]									0.0003
